Reference: ChEMBL document CHEMBL1134512, “Bicyclic analogues of D-myo-inositol 1,4,5-trisphosphate related to adenophostin A: synthesis and biological activity” (J Med Chem, 2001)

Assays:
[1] = Ratio to Ins(1,4,5)P3 was measured(ratio greater than 1 denotes greater affinity and less than -1 denotes lesser affinity)
Rattus norvegicus [2] = species on record: Rattus norvegicus; test: […] on [Ca2+] release from the intracellular stores of permealized hepatocytes; format: functional; settings: Hepatocyte
Summary of the method: (§1)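 Permeabilized rat hepatocytes loaded with 45Ca2+ to steady state (5 min, 37 °C) in cytosol-like medium pH 7.0 with ATP 1.5 mM, creatine phosphate 5 mM, creatine phosphokinase 5 units/mL, FCCP 10 µM. Thapsigargin (1.25 µM) added, agonist 30 s later, store Ca2+ measured by rapid filtration after 60 s. Four-parameter logistic fit gives EC50, Hill slope, maximal release; three experiments.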

[3] = Ratio to Ins(1,4,5)P3, for the effect on [Ca2+] release from the intracellular stores of permealized hepatocytes (ratio greater than 1 denotes greater potency and less than -1 denotes lesser potency); format: functional, Hepatocyte
[4] = Hill coefficient, measured using equilibrium competition binding with [3H]Inositol(1,4,5)P3
Rattus norvegicus [5] = species on record: Rattus norvegicus; test: Fraction of total [Ca2+] stores released by a maximal concentration of the compound; format: functional; summary of the method: as §1
[6] = Binding affinity towards rat liver membrane, measured using equilibrium competition binding with [3H]Inositol(1,4,5)P3
Hepatocyte = test: Hill coefficient for the effect on [Ca2+] release from the intracellular stores of permealized hepatocytes; format: cell-based; summary of the method: as §1

Ratio [1]	Hill coefficient [4]	Kd [6] [nM]	Compound	EC50 (Rattus norvegicus [2]) [nM]	Ratio [3]	Max response (Rattus norvegicus [5]) [%]	Hill coefficient (Hepatocyte)
-14	1.12	62	O=P(O)(O)O[C@H]1CO[C@@H]2[C@H](O)[C@@H](OP(=O)(O)O)[C@H](OP(=O)(O)O)[C@@H](O)[C@@H]2OC1	1230	-14	59	2.9
-21	1.01	98	O=P(O)(O)O[C@@H]1CO[C@@H]2[C@H](O)[C@@H](OP(=O)(O)O)[C@H](OP(=O)(O)O)[C@@H](O)[C@@H]2OC1	1650	-18	59	2.61
8.3	1.17	0.55	Nc1ncnc2c1ncn2[C@@H]1O[C@H](CO)[C@@H](O[C@H]2O[C@H](CO)[C@@H](OP(=O)(O)O)[C@H](OP(=O)(O)O)[C@H]2O)[C@H]1OP(=O)(O)O [ADENOPHOSTIN A]	9.2	9.8	49	2.99
1	1.16	4.56	O=P(O)(O)O[C@@H]1[C@H](O)[C@H](O)[C@@H](OP(=O)(O)O)[C@H](OP(=O)(O)O)[C@H]1O [INS(1,4,5)P3]	90	1	59	1.48
